Our source for the AUC and Cmax values is ChEMBL document CHEMBL4811219 (Eur J Med Chem, 2021).

What all share (format): ADME, organism-based
Common to all, as to conditions: in vivo

The nature of series [1]: Observed AUC (0-7 hrs) in CD-1 mouse at 10 mg/kg, ip by LC-MS/MS analysis. Further details: time < 7 hr, route intraperitoneal, dose 10 mg/kg.
A short description of series [2]: Cmax in CD-1 mouse at 10 mg/kg, ip upto 7 hrs by LC-MS/MS analysis. Further details: route intraperitoneal, dose 10 mg/kg, time <=7. In outline:
(§1)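 Female CD-1 mice, single dose of 10 mg/kg i.p. or 20 mg/kg p.o., in 20% DMSO/50% PEG-400/30% PBS. Blood was sampled at 0.5, 2, 4 and 7 h and plasma assayed by LC-MS/MS (ESI positive MRM). Parameters are noncompartmental, mean of N=3.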

Series [3] in a line: Cmax in CD-1 mouse at 20 mg/kg, po upto 7 hrs by LC-MS/MS analysis. Further details: route oral, dose 20 mg/kg, time <=7. A digest of the protocol:
as §1

Series [4] can be described thus: Observed AUC (0-7 hrs) in CD-1 mouse at 20 mg/kg, po by LC-MS/MS analysis. Further details: time < 7 hr, route oral, dose 20 mg/kg.

For `CC(Sc1nc2nn(C3COC3)cc2c(=O)n1-c1ccccc1)c1ccccc1` (stereo not drawn), in series [1], the AUC was 19.5 µM·h. The molecule also gave a Cmax in series [2] of 7.9 µM.
Consider `CC(Sc1nc2c(cnn2C)c(=O)n1-c1ccccc1)c1ccccc1` (stereo not drawn), for which the AUC in series [1] was 4.9 µM·h; in series [4], 3.9 µM·h. The highest concentration (Cmax) is 0.8 µM in series [3] and 2.3 µM in series [2].
In the case of `CC(Sc1nc2nn(C3COC3)cc2c(=O)n1-c1ccccc1)c1ccccn1` (stereo not drawn), the maximum concentration (Cmax) in series [3] came out at 3.9 µM; in series [2], 3.3 µM.
For the molecule `CC(Sc1nc2nn(C3(C)COC3)cc2c(=O)n1-c1ccccc1)c1ccccc1` (stereo not drawn), the area under the curve (AUC) in series [1] came out at 23 µM·h; in series [4], 23.3 µM·h. In addition, the maximum concentration (Cmax) in series [3] and in series [2] was 7 µM in each case.
For the molecule `CC(Sc1nc2c(cnn2C)c(=O)n1-c1ccccc1)c1ccccn1` (stereo not drawn), the area under the curve (AUC) in series [1] came out at 7.9 µM·h; in series [4], 17.4 µM·h. For the same molecule, the highest concentration (Cmax) in series [3] is 7.3 µM; in series [2] it was 3.9 µM.
Regarding `C[C@@H](Sc1nc2c(cnn2C)c(=O)n1-c1ccccc1)c1ccccc1`, in series [1], the AUC came out at 0.7 µM·h. This molecule also came in with a Cmax in series [2] of 0.3 µM.

What is called AUC is the area under the concentration-time curve, a measure of exposure. As a reminder, the Cmax is the maximum level reached in the sampled fluid or tissue.
